Compound activity as filed in PubChem BioAssay.
UPR XBP1 act: adaptive UPR (XBP1) activation | CHO-XBP1 luciferase reporter, IRE1-XBP1 UPR activation, luminescence; percent of tunicamycin response, DMSO as zero | activation, % at 20 µM | 330,000 compounds, 0.33% hits | AID 463104;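 active means versus positive control, 20 µM dose yields 30% or more activation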
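Material: CHO cell line with stable XBP1 luciferase reporter; schedule: 16-18 h cell attachment at 37 °C, then 6 h compound exposure; signal: glow luminescence from Steady-Glo reagent; medium: serum-containing F12 medium, 10% FBS; benchmarks: tunicamycin 10 µg/mL and vehicle-only wells; read-out: percent activation relative to tunicamycin reference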
CHOP inhibitor: inhibitors of CHOP induction in ER stress response; CHO-K1 CHOP-promoter luciferase, tunicamycin-induced, 15-18 h; inhibition, % at 10 µM; 220,000 compounds, 3.8% hits;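 active means compounds that reduced the stress-induced luciferase reporter signal by more than about 70% of percent inhibition, limit read from the data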
PvdQ acylase: blocks Pseudomonas aeruginosa PvdQ acylase activity | purified PvdQ acylase, fluorescence plate reader | inhibition, % at 10 µM | 340,000 compounds, 0.063% hits | AID 488965; in the data active means inhibition above about 30%, passing the limit was not always enough
UPR CHOP act: apoptotic UPR (CHOP) activation; CHO-CHOP luciferase reporter, luminescence; percent of tunicamycin response over DMSO baseline; activation, % at 10 µM; 330,000 compounds, 0.34% hits; AID 449763;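 active means at 10 µM dose, activation of 40% or more, normalized to positive control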
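measured by = luciferase luminescence | assay system = CHO-CHOP cells, stable luciferase reporter of PERK-eIF2a-CHOP signalling | amount = 500 reporter cells seeded per well | timing = 6 h compound exposure at 37 °C after overnight seeding | controls = positive tunicamycin 10 µg/mL, negative DMSO alone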
Of the large screens only hits and unclear results are named; the others gave an inactive call. The full list was thinned out, with hits kept by preference.

O=C(CCl)N1N=C(c2ccco2)CC1c1cccs1 (stereo not given)	CHOP inhibitor 90.3 (no result: UPR XBP1 act, UPR CHOP act)
Cc1ccc(S(=O)(=O)N2[C@@H](c3ccc(F)cc3)C(C(=O)O)=C[C@H]2CC2CCCC2)cc1	none (no result: CHOP inhibitor)
COc1cc(/C=C2\C(=O)N(c3ccc(NC(C)=O)cc3)N=C2c2ccccc2)ccc1O	none
CSCCC(NS(=O)(=O)c1ccccc1)C(=O)Nc1nccs1 (stereo not given)	none (no result: CHOP inhibitor)
CN(C)C(=O)COC(=O)c1ccccc1Nc1ccc(SC(F)F)cc1	none
Cc1ccc(C2=NN(C(=O)CCC(=O)O)C(c3cn(-c4ccccc4)nc3-c3ccc(C)cc3)C2)cc1 (stereo not given)	CHOP inhibitor 95
COC(=O)c1ccc(-n2ccnc2)cc1	none
O=C(Nc1cccc(C(=O)Nc2cccc(Br)c2)c1)c1ccccc1	none (no result: CHOP inhibitor)
CCc1cc2c(N3CCN(c4ccccc4)CC3)ncnc2s1	CHOP inhibitor 77.0
COC(=O)c1ccc(NC(=S)N2CCN(Cc3ccccc3OC)CC2)cc1	none
CC(=O)N1N=C(c2ccco2)CC1c1cccs1 (stereo not given)	none
O=C(Cn1cnc2sc(-c3ccccc3)cc2c1=O)NCCc1ccccc1	CHOP inhibitor 73
O=S(=O)(NCCc1csc(-c2cccnc2)n1)c1ccc(Cl)s1	CHOP inhibitor 78.1
Cc1ccc(C(C)C)c(OCC(=O)N/N=C/c2cccn2C)c1	CHOP inhibitor 95.9
CC1=CC(C)(C)N2C(=O)C3(C(C#N)=C(N)OC4=C3C(=O)CCC4)c3c(C)c(C)cc1c32 (stereo not given)	none
COc1cc(C2N(c3ccccc3)CCN2c2ccccc2)ccc1OC(C)=O	none
Cc1ccc(NC(=O)c2ccc3ccccc3n2)cc1S(=O)(=O)N1CCOCC1	none
CCC(C)Sc1nnc(CNC(=O)C23CC4CC(CC(C4)C2)C3)n1C1CCCCC1 (stereo not given)	CHOP inhibitor 94.8
CCN1CCN(CCNC(=O)c2ccc3c(c2)N(Cc2cccc(Cl)c2)C(=O)c2ccccc2S3=O)CC1 (stereo not given)	none (no result: CHOP inhibitor)
CCOc1ccc2nc(SCC(=O)NC(=O)NCc3ccco3)sc2c1	CHOP inhibitor 75
CC1=CC(=O)C(C(C)C)=C/C1=N\OC(=O)c1cccc2nc(C)oc12	none
COc1ccc(OC)c(-c2cc(C3CCN(c4cc(Cl)nc(N)n4)CC3)[nH]n2)c1	CHOP inhibitor 73
CCCC(=O)Nc1ccc(C(=O)NNC(=O)c2ccco2)cc1	none
COc1ccc(C(=O)NNC(=O)Cc2nc3nc(C)cc(C)n3n2)cc1	none (no result: CHOP inhibitor)
Cc1ccc(C)c(Cn2nnc3c(=O)[nH]c(C4CCCN(S(=O)(=O)Cc5ccccc5)C4)nc32)c1 (stereo not given)	UPR XBP1 act 103 (no result: CHOP inhibitor)
CCOc1ccc(C(C)=O)cc1COC(=O)c1ccc2c(c1)NC(=O)CS2	none (no result: CHOP inhibitor)
Cc1ccc(-c2nnc(SCC(=O)N/N=C/c3ccccc3C(=O)O)n2-c2ccc(Cl)cc2)cc1	none
CCOC(=O)C1=C(N)OC2=C(C(=O)CC(C)(C)C2)C1C1CCCCC1 (stereo not given)	CHOP inhibitor 96.0
COc1cc2c3nnc(-c4ccc(F)cc4)c-3cn(Cc3ccccc3F)c2cc1OC	CHOP inhibitor 88 (no result: UPR XBP1 act, UPR CHOP act)
O=C(NCCc1c[nH]c2ccccc12)C(=O)NCC1OCCN1S(=O)(=O)c1cc(F)ccc1F (stereo not given)	none
c1ccc(-c2nnc(-c3ccco3)o2)cc1	none
O=C(NC(NC(=S)Nc1ccccc1Cl)C(Cl)(Cl)Cl)c1cccc(Cl)c1 (stereo not given)	CHOP inhibitor 87.1
Cc1cc2c(cc1S(=O)(=O)NC1CCCCC1C)OCC(=O)N2 (stereo not given)	none (no result: CHOP inhibitor)
CCN(CC)c1cccc(OC2=NS(=O)(=O)c3ccccc32)c1	CHOP inhibitor 81.2
COc1ccc(Cc2noc(-c3ccc(C)cc3)n2)cc1	CHOP inhibitor 87.5
COc1ccc(/C=N/NC(=O)c2cc(Br)ccc2O)cc1Cn1cc(Cl)cn1	none
CCOC(=O)Cn1c2ccccc2c2nc3ccccc3nc21	CHOP inhibitor 92.8
COc1ccc(Nc2cnn(-c3nc4ccccc4s3)c(=O)c2Cl)cc1	CHOP inhibitor 75 (no result: UPR XBP1 act, UPR CHOP act)
CCCCCCCC[n+]1cccc(C(=O)N(CC)CC)c1	none
COc1ccc2[nH]c3c(=O)n(CCCC(=O)NC4CCCCC4C)c(=S)[nH]c3c2c1 (stereo not given)	none (no result: CHOP inhibitor)
C#C[C@]1(O)CC[C@H]2[C@@H]3CCc4cc(OC5CCCC5)ccc4[C@H]3CC[C@@]21C	none
CC1(c2ccc3c(c2)OCCO3)NC(=O)N(CC(=O)Nc2ccccc2F)C1=O (stereo not given)	none (no result: CHOP inhibitor)
COc1ccc(Cl)cc1S(=O)(=O)N1CCN(Cc2ccc3c(c2)OCO3)CC1	CHOP inhibitor 73.5
CCOc1ccccc1OCC(=O)NCc1ccco1	CHOP inhibitor 77
Cc1cc(C)c(S(=O)(=O)/N=C2\C=C(Nc3ccc(C(=O)O)cc3)C(=O)c3ccccc32)c(C)c1	none (no result: CHOP inhibitor)
Cc1cc(OC(C)C)c2c(-c3ccccc3)cc(=O)oc2c1	CHOP inhibitor 79
Cc1ccc(S(=O)(=O)N(C)C)cc1NC(=O)c1ccc2ccccc2n1	none
c1ccc(-c2nc(-c3nccc4ccccc34)oc2-c2ccccc2)cc1	none
Cc1[nH]n(-c2ccc(Br)cc2)c(=O)c1C=Nc1ccc(S(=O)(=O)Nc2nccs2)cc1	CHOP inhibitor 91
Nc1ccc(Oc2cccc(Oc3ccc(N)cc3)c2)cc1	CHOP inhibitor 88.5
O=c1[nH]c(Nc2nc3ccccc3o2)nc2c1CCCC2	CHOP inhibitor 97
CCOC(=O)C(NC(=O)Nc1ccccc1)(OCC)C(F)(F)F (stereo not given)	none
CCOC(CCc1c(C)nc(NC(C)=O)[nH]c1=O)OCC	none (no result: UPR XBP1 act, UPR CHOP act)
COc1ccccc1N1CCN(CC(O)COc2c(OC)cccc2OC)CC1 (stereo not given)	none
Oc1ccc(Cl)cc1C1=NNC(c2cccs2)C1 (stereo not given)	PvdQ acylase 34.1
CCOc1ccc2nc(SCC(=O)NCc3ccccc3OC)[nH]c2c1	none (no result: CHOP inhibitor)
Clc1ccc(-c2nnnn2-c2ccc(Cl)c(Cl)c2)cc1Cl	CHOP inhibitor 83.3
CCC(=O)Oc1oc(-c2ccccc2)nc1C=Nc1ccccc1OC	CHOP inhibitor 93.1
Cc1ccc(O)c(C2=NNC(c3ccc(Cl)cc3)C2)c1 (stereo not given)	none
CC(=O)Nc1ccc(OCCOc2ccc(/C=C3/C(=N)N4C=CSC4=NC3=O)cc2)cc1	none
CC(C)(C)OC(=O)CNC(=O)c1[nH]cnc1C(=O)N[C@@H](Cc1ccccc1)C(=O)OC(C)(C)C	CHOP inhibitor 90
COc1ccc(C)cc1NC(=O)CSc1nc2ccccc2nc1N1CCCC1	none (no result: CHOP inhibitor)
Nc1ccccc1Nc1cc(-c2cccc(Cl)c2)nn1-c1ccccc1	CHOP inhibitor 86.5
Fc1cccc2sc(Nc3nc4c(F)cccc4s3)nc12	CHOP inhibitor 87.8
CCc1ccc(N2C(=O)C3CCCN3C2=S)cc1 (stereo not given)	none (no result: CHOP inhibitor)
COc1ccc(-c2[nH]ncc2N=Nc2ccccc2)cc1	CHOP inhibitor 73
CC(C)(C)c1ccc(O)c(O)c1	none (no result: CHOP inhibitor)
O=[N+]([O-])c1ccccc1CCc1ccccc1[N+](=O)[O-]	none (no result: UPR XBP1 act, CHOP inhibitor, UPR CHOP act)
CCOC(=O)C1=C(C)NC(=S)NC1c1ccc(-c2ccc(Cl)cc2)o1 (stereo not given)	CHOP inhibitor 71.8
c1ccc(CN2CCC(CNc3ncnc4ccccc34)C2)cc1 (stereo not given)	none (no result: UPR XBP1 act, CHOP inhibitor, UPR CHOP act)
COC(=O)c1c(NC(=O)COC(=O)c2ccccc2O)sc2c1CCCCC2	none
CN(Cc1ccccc1F)C(=O)CN1C(=O)NC2(CCc3ccccc32)C1=O (stereo not given)	none (no result: CHOP inhibitor)
CCc1ccc2[nH]c(=O)c(CN(CCN(C)C)C(=O)Nc3ccccc3OC)cc2c1	none
